These results are taken from ChEMBL document CHEMBL4041511, “Synthesis of coumaperine derivatives: Their NF-κB inhibitory effect, inhibition of cell migration and their cytotoxic activity” (Eur J Med Chem, 2017).

For assay [1], the system named is A549. Description: Anti-migratory activity against human A549 cells assessed as reduction in wound closure at 5 ug/ml after 48 hrs by wound scratch assay. The format is functional, cell-based. In outline: (§1)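 A549 cells seeded in 6-well plates without compound; after monolayer formed (24 h), compound or DMSO vehicle added and monolayer scratched. Wound closure recorded after 48 h; concentrations 2-10 μg/ml. Representative of three independent experiments.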

For assay [2], the species on record is Homo sapiens. Description: Inhibition of NFkappaB p50 subunit in human L428 cells assessed as depletion of […] subunit from nucleus after 2 hrs by DAPI staining based confocal microscopic method. The format is cell-based. An outline of the steps: (§2)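 L428 cells incubated 2 h at 37 °C with compound at 10 or 30 μg/ml, cytocentrifuged (900 rpm, 5 min), fixed in 8% formalin 20 min. Separate staining with anti-p65 or anti-p50 plus fluorescent secondary antibodies; nuclei stained with DAPI. Nuclear localization imaged by confocal microscopy.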

For assay [3], the species on record is Homo sapiens. Kind of assay: Inhibition of NF-kappaB in human L428 cells at 10 ug/ml after 2 hrs by luciferase reporter gene assay relative to control. The class given is cell-based. In outline:
(§3)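 L428 cells stably carrying NF-κB-luciferase reporter (kept in 500 µg/ml G418), 10⁶ per well in 1 ml medium with DMSO solvent and compound (10-50 μg/ml) for 2 h, triplicate wells. Lysates assayed for luciferase, luminescence normalized to Bradford protein. Solvent control = 100%; Nuphar extract positive control; mean and SD of three independent experiments.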

The species entered for assay [4] is Homo sapiens. Description: Inhibition of NF-kappaB in human L428 cells at 40 ug/ml after 2 hrs by luciferase reporter gene assay relative to control. The class given is cell-based. An outline of the steps: as §3
The subject of assay [5] is A549. Kind of assay: Cytotoxicity against human A549 cells assessed as reduction in cell viability after 48 hrs by XTT assay. The format is functional, cell-based. The note with it: A549, 48 h. An outline of the steps:
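A549 cells (DMEM, 10% heat-inactivated FBS, L-glutamine, Pen-Strep), 3 x 10^4 per well, left 24 h to form monolayer, then exposed to graded concentrations for 48 h in triplicate. XTT added, further 4 h at 37 °C, absorbance at 450 nm. Untreated control = 100% survival; mean and SD of three independent experiments.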

The species named for assay [6] is Homo sapiens. Kind of assay: Inhibition of NF-kappaB in human L428 cells after 2 hrs by luciferase reporter gene assay. The class given is cell-based. In outline: as §3
Assay [7] relates to L-428. Description: Inhibition of NFkappaB p65 subunit expression in nuclear fractions of human L428 cells after 2 hrs by Western method. The format is functional, cell-based. In outline: (§4)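 10 x 10^6 L428 cells per sample exposed 2 h to various concentrations or DMSO. Cytosolic and nuclear fractions prepared by hypotonic lysis, needle shearing and high-salt nuclear extraction. 40 µg protein (Bradford) run on 10% SDS-PAGE, immunoblotted for p50, p65, RelB; β-actin and Lamin B loading controls; ECL detection. At least three independent experiments.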

Assay [8] is filed under the species Homo sapiens. Description: Inhibition of NF-kappaB in human L428 cells at 20 ug/ml after 2 hrs by luciferase reporter gene assay relative to control. The class given is cell-based. An outline of the steps: as §3
Assay [9] has as its system L-428. Description: Inhibition of NFkappaB p50 subunit expression in nuclear fractions of human L428 cells after 2 hrs by Western method. The format is functional, cell-based. An outline of the steps: as §4
For assay [10], the system named is L-428. Kind of assay: Inhibition of RelB protein expression in nuclear fractions of human L428 cells at 5 to 30 ug/ml after 2 hrs by Western method. The format is functional, cell-based. An outline of the steps: as §4
For assay [11], the species on record is Homo sapiens. Kind of assay: Inhibition of NF-kappaB in human L428 cells at 50 ug/ml after 2 hrs by luciferase reporter gene assay relative to control. The class given is cell-based. In outline:
as §3

In assay [12] the test system is L-428. Description: Inhibition of NFkappaB p50 subunit expression in cytosolic fractions of human L428 cells after 2 hrs by Western method. The format is functional, cell-based. In outline:
as §4

The target in assay [13] is Transcription factor p65 (Homo sapiens) (UniProt Q04206). Kind of assay: Inhibition of NFkappaB p65 subunit in human L428 cells assessed as depletion of p65 subunit from nucleus after 2 hrs by DAPI staining based confocal microscopic method. The class given is cell-based. In outline:
as §2

Assay [14] is filed under the species Homo sapiens. Kind of assay: Inhibition of NF-kappaB in human L428 cells at 30 ug/ml after 2 hrs by luciferase reporter gene assay relative to control. The format is cell-based. In outline: as §3
Assay [15] has as its system L-428. Description: Inhibition of RelB protein expression in cytosolic fractions of human L428 cells at 5 to 30 ug/ml after 2 hrs by Western method. The class given is functional, cell-based. In outline:
as §4

Assay [16] has as its system L-428. Description: Inhibition of NFkappaB p65 subunit expression in cytosolic fractions of human L428 cells after 2 hrs by Western method. The format is functional, cell-based. In outline:
as §4

The subject of assay [17] is L-428. Description: Cytotoxicity against human L428 cells assessed as reduction in cell viability after 48 hrs by XTT assay. The note with it: for IC50: L-428, 48 h. The class given is functional, cell-based. An outline of the steps: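 L428 Hodgkin's lymphoma cells (RPMI 1640; lack IκBα, constitutive NF-κB), 3 x 10^4 per well in 200 µl, treated with graded concentrations for 48 h at 37 °C in triplicate. XTT added for 4 h at 37 °C, absorbance read at 450 nm. Control = 100% survival; mean and SD of three independent experiments.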

The species entered for assay [18] is Mus musculus. Kind of assay: Inhibition of LPS-induced NFkappaB activation in mouse RAW264.7 cells at 100 ug/ml after 24 hrs by luciferase reporter gene assay relative to control. The class given is cell-based.
The species named for assay [19] is Homo sapiens. Description: Inhibition of IL-1beta-induced NFkappaB activation in human OA chondrocytes at 100 ug/ml after 24 hrs by luciferase reporter gene assay relative to control. The format is cell-based.
For assay [20], the system named is L-428. Kind of assay: Inhibition of NFkappaB p50 subunit expression in cytosolic fractions of human L428 cells at 10 to 40 ug/ml after 2 hrs by Western method. The format is functional, cell-based. In outline: as §4
Assay [21] deals with L-428. Description: Inhibition of NFkappaB p65 subunit expression in nuclear fractions of human L428 cells at 10 to 40 ug/ml after 2 hrs by Western method. The class given is functional, cell-based. In outline: as §4
For assay [22], the system named is A549. Description: Anti-migratory activity against human A549 cells assessed as reduction in wound closure at 10 ug/ml after 48 hrs by wound scratch assay. The format is functional, cell-based. In outline: as §1
Assay [23] relates to L-428. Kind of assay: Inhibition of NFkappaB p65 subunit expression in cytosolic fractions of human L428 cells at 10 to 40 ug/ml after 2 hrs by Western method. The format is functional, cell-based. An outline of the steps:
as §4

The subject of assay [24] is L-428. Description: Inhibition of NFkappaB p50 subunit expression in nuclear fractions of human L428 cells at 10 to 40 ug/ml after 2 hrs by Western method. The class given is functional, cell-based. In outline:
as §4

Assay [25] relates to L-428. Description: Inhibition of RelB protein expression in cytosolic fractions of human L428 cells at 10 to 40 ug/ml after 2 hrs by Western method. The format is functional, cell-based. An outline of the steps: as §4
Assay [26] relates to L-428. Description: Inhibition of RelB protein expression in nuclear fractions of human L428 cells at 10 to 40 ug/ml after 2 hrs by Western method. The class given is functional, cell-based. An outline of the steps:
as §4

Structures are written as SMILES. In brackets after ≈: the same amount, converted by molar mass. Activity calls are given as the source filed them. The rule behind the calls is not given here.

Transcription factor p65 (Homo sapiens), sequence (Q04206 whole entry): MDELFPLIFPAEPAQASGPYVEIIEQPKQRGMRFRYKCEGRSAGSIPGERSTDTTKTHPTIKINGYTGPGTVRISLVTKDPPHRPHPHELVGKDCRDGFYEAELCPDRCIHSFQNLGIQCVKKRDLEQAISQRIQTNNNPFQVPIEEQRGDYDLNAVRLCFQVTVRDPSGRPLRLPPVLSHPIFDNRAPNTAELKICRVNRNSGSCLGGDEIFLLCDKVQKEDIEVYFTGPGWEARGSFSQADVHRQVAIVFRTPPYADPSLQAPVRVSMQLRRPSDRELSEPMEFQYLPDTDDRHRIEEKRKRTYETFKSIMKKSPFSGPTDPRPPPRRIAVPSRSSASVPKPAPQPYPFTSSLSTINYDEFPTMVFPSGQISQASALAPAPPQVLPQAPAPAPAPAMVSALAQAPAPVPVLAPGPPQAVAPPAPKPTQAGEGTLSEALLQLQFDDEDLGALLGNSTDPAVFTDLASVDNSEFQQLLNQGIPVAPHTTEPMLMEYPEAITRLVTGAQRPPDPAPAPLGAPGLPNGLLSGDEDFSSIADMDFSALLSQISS

For `O=C(/C=C/C=C/c1ccccc1)N1CCCCC1`, the result in assay [1] was Active. For the same molecule, the inhibition result in [2] was “Dose-dependent effect”; in assay [3], 71.9%; in assay [4] it was 85.9%; in assay [6] it was “Dose-dependent effect”; in assay [7] it was “Dose-dependent effect”; in assay [8] it was 73.9%. Further, the inhibition entry is “Dose-dependent effect” in assay [9]; 88.2% in assay [11]; “Dose-dependent effect” in assay [12]; “Dose-dependent effect” in assay [13]; 82.2% in assay [14]; “Dose-dependent effect” in [16]. Moreover, the half-maximal inhibitory concentration (IC50) was found to be 57.1 µg/mL (≈ 237 µM) in assay [5] and 43.2 µg/mL (≈ 179 µM) in assay [17]. Besides, the inhibition result in assay [10] and in assay [15] was “inactive” throughout. Also, the Activity result in [17] is “Dose-dependent effect”.
On to `O=C(/C=C/C=C/c1ccc2c(c1)OCO2)N1CCCCC1`, for which the inhibition in assay [3] was 67.3%; in assay [4] it was 86.6%; in assay [6] it was “Dose-dependent effect”; in assay [18], 75%; in assay [8] it was 67.5%; in assay [11] it was 90.2%. In addition, the inhibition came to 85.1% in assay [14] and 90% in assay [19].
Consider `COc1ccc(/C=C/C=C/C(=O)N2CCCCC2)c(OC)c1OC`, for which the inhibition in assay [3] is 39.2%; in assay [4] it was 59.8%; in assay [6] it was “Dose-dependent effect”; in [8], 52.9%; in [11], 62.9%; in assay [14] it was 59.2%.
Turning to `O=C(/C=C/C=C/C=C/c1ccc2c(c1)OCO2)N1CCCCC1`, the inhibition in [3] was 34%; in [4], 71%; in [6] it was “Dose-dependent effect”; in assay [8], 56.6%; in assay [11], 71.2%; in assay [14], 65.8%.
Turning to `CN(C)c1ccc(/C=C/C=C/C=C/C(=O)N2CCCCC2)cc1`, the inhibition in assay [3] is 37.2%; in assay [4] it was 57.2%; in [6], “Dose-dependent effect”; in [8] it was 56.2%; in [11] it was 59.9%; in assay [14] it was 56.8%.
For the molecule `CC(=O)Oc1ccc(/C=C/C=C/C(=O)N2CCCCC2)cc1`, the inhibition in [3] is 70.3%; in assay [4] it was 78.1%; in [6], “Dose-dependent effect”; in assay [8], 71.4%; in assay [11], 80.1%; in assay [14], 75.3%.
Consider `COc1ccc(/C=C/C=C/C(=O)N2CCCCC2)cc1OC`, for which the inhibition in [3] is 43.4%; in assay [4], 78.9%; in assay [6], “Dose-dependent effect”; in assay [8], 67.5%; in [11], 80.1%; in [14], 73.9%.
For `CN(C)c1ccc(/C=C/C=C/C(=O)N2CCCCC2)cc1`, the inhibition entry in assay [20], in assay [21], in assay [23], in assay [24], in assay [25] and in assay [26] was “inactive” throughout. The inhibition in assay [3] is 95.5%; in assay [4] it was 97.7%; in assay [6], “Dose-dependent effect”; in assay [8], 96.6%; in [11], 97.9%; in assay [14] it was 97.3%. In addition, the outcome in assay [22] was Active. Besides, the IC50 in assay [5] worked out at 69.1 µg/mL (≈ 243 µM); in assay [17] it was 0.39 µg/mL (≈ 1.37 µM). Also, the Activity result in assay [17] is “Dose-dependent effect”.
Take `COc1ccc(/C=C/C=C/C=C/C(=O)N2CCCCC2)cc1`: the inhibition was 26.4% in assay [3]; 50.7% in assay [4]; “Dose-dependent effect” in [6]; 34% in assay [8]; 51.8% in [11]; 44.8% in assay [14].
Take `COc1ccc(/C=C/C=C/C(=O)N2CCCCC2)cc1`: in [1], the result was Active. For the same molecule, the inhibition result in [2] was “Dose-dependent effect”; in [3] it was 69.7%; in [4], 86.9%; in assay [6], “Dose-dependent effect”; in assay [7], “Dose-dependent effect”; in [8], 76.3%. The inhibition result in assay [9] was “Dose-dependent effect”; in assay [11], 89.9%; in assay [12], “Dose-dependent effect”; in assay [13], “Dose-dependent effect”; in assay [14] it was 77.2%; in assay [16] it was “Dose-dependent effect”. Besides, the concentration for half-maximal inhibition (IC50) in assay [5] worked out at 63.2 µg/mL (≈ 233 µM); in assay [17] it was 16.8 µg/mL (≈ 62.1 µM). In addition, the inhibition result in [25] and in assay [26] was “inactive” in each case. For the same molecule, the Activity result in [17] is “Dose-dependent effect”.
Take `O=C(/C=C/C=C/c1ccc(OC2CCCC2)cc1)N1CCCCC1`: the inhibition was 57.6% in [3]; 69.7% in assay [4]; “Dose-dependent effect” in assay [6]; 61.7% in assay [8]; 72.2% in assay [11]; 63.2% in assay [14].
For `O=C(/C=C/C=C/c1ccc(O)cc1)N1CCCCC1`, the inhibition is 68.4% in [3]; 91.5% in assay [4]; “Dose-dependent effect” in assay [6]; 79.6% in assay [8]; 92.2% in [11]; 89.8% in assay [14].
On to `COc1cc(/C=C/C=C/C(=O)N2CCCCC2)cc(OC)c1OC`, for which the inhibition in assay [3] was 34.1%; in assay [4] it was 56.9%; in assay [6], “Dose-dependent effect”; in [8], 44.6%; in assay [11], 59.8%; in [14] it was 53.1%.
